Source: article PMC8248332 (Chembiochem, 2021)
Square brackets hold non-standard residues; d marks the D form. Peptide text beside a SMILES is read from it. pS = N[C@@H](COP(=O)(O)O)C(=O)O

Key:
14‐3‐3ζ = settings: CRaf and the isomer 14‐3‐3ζ; Molzan et al.; cited from earlier work
14‐3‐3σ = target: T1, 14‐3‐3σ (Homo sapiens, UniProt P31947); experiment: Isothermal titration calorimetry; type: binding; settings: dissolved CRaf (1 mM) into 14‐3‐3σ (50 μM), HEPES 25 mM pH 7.4, 25 °C
T1 sequence (P31947 1-248): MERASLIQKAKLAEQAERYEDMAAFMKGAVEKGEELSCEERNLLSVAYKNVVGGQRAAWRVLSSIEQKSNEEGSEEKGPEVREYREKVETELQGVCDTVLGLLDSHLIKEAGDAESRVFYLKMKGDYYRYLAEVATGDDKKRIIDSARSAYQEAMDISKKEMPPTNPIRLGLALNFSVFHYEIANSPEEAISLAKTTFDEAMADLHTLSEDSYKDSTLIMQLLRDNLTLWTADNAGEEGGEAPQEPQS
Summary of the method: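 14-3-3σ purified by size-exclusion chromatography (20 mM Tris-HCl pH 7.5, 150 mM NaCl, 2 mM DTT), then dialysed into 25 mM HEPES pH 7.4. Cell held 300 μL protein. First injection 0.4 μL, mixing time 0.8 s, 180 s between injections. Enthalpy per injection versus peptide:protein molar ratio fitted sigmoidally; inflection point gives N, slope there gives KD.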

- binding ratio from ITC (peptide/protein), N (14‐3‐3σ): 0.84±0.01
Compound: CC(C)C[C@H](NC(=O)[C@H](CO)NC(=O)CNC(=O)[C@H](CCC(=O)O)NC(=O)[C@H](CO)NC(=O)[C@H](CS)NC(=O)[C@@H]1CCCN1C(=O)[C@H](CO)NC(=O)[C@H](CO)NC(=O)[C@@H](NC(=O)[C@H](CC(N)=O)NC(=O)[C@H](Cc1ccccc1)NC(=O)[C@@H](NC(=O)[C@H](Cc1ccccc1)NC(=O)[C@H](C)NC(=O)[C@H](Cc1c[nH]cn1)NC(=O)[C@@H]1CCCN1C(=O)[C@@H](NC(=O)[C@H](COP(=O)(O)O)NC(=O)[C@H](Cc1ccc(O)cc1)NC(=O)[C@H](CCCNC(=N)N)NC(=O)[C@H](Cc1c[nH]cn1)NC(=O)[C@@H](N)CCC(N)=O)[C@@H](C)O)[C@@H](C)O)[C@@H](C)O)C(=O)N[C@@H](CO)C(=O)N[C@@H](CCC(N)=O)C(=O)N[C@@H](CCCNC(=N)N)C(=O)N[C@@H](CCC(N)=O)C(=O)N[C@@H](CCCNC(=N)N)C(=O)N[C@@H](CO)C(=O)N[C@H](C(=O)N[C@@H](COP(=O)(O)O)C(=O)N[C@H](C(=O)N1CCC[C@H]1C(=O)N[C@@H](CC(N)=O)C(=O)N[C@H](C(=O)N[C@@H](Cc1c[nH]cn1)C(N)=O)C(C)C)[C@@H](C)O)[C@@H](C)O [CRaf] (H-QHRY[pS]TPHAFTFNTSSPCSEGSLSQRQRST[pS]TPNVH-NH2)
- Kd (14‐3‐3ζ): 80 nM
